Active and inactive are the calls of the source. The rule behind the calls is not given here.
How the values were obtained:
[1] = biological target: T1, Polyunsaturated fatty acid 5-lipoxygenase (Homo sapiens) (UniProt P09917); test: Inhibition of human recombinant 5-lipoxygenase expressed in Escherichia coli BL21 assessed as enzyme product formation measured up to 30 uM in presence of 13(S)-HpODE
T1 sequence (whole entry): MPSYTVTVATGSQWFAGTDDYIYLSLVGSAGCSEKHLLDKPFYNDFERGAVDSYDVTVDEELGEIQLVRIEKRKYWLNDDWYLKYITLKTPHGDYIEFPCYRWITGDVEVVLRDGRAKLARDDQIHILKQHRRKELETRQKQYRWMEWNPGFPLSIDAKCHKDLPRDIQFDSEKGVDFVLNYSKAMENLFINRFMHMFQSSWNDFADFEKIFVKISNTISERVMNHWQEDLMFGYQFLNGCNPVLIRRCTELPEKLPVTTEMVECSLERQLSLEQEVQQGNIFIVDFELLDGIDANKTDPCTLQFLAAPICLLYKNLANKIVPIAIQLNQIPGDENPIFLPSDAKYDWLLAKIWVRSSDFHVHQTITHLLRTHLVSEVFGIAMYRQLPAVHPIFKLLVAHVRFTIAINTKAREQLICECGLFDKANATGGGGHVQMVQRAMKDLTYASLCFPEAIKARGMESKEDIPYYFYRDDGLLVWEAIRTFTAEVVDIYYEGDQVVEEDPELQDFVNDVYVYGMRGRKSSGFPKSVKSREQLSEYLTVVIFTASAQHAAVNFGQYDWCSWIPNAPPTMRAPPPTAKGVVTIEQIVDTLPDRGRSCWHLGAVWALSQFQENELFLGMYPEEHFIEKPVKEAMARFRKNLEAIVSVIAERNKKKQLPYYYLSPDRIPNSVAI
How it was run: (§1)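 Human 5-LO expressed in E. coli BL21 (pT3-5LO), affinity-purified and used at once. 0.5 µg enzyme in 1 ml PBS/EDTA with 1 mM ATP preincubated with compound 5–10 min at 4 °C, then warmed 30 s at 37 °C. Reaction started with 2 mM CaCl₂ and AA (routinely 20 µM), with or without 1 µM 13(S)-HpODE. Run 10 min at 37 °C, stopped with ice-cold methanol, products analysed by HPLC. Washout: 10-fold dilution (10 to 1 µM).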

[2] = biological target: T2, Cytosolic phospholipase A2 (Homo sapiens) (UniProt P47712); test: Inhibition of cPLA2 assessed as residual activity at 10 uM after 5 mins
T2 sequence (whole entry): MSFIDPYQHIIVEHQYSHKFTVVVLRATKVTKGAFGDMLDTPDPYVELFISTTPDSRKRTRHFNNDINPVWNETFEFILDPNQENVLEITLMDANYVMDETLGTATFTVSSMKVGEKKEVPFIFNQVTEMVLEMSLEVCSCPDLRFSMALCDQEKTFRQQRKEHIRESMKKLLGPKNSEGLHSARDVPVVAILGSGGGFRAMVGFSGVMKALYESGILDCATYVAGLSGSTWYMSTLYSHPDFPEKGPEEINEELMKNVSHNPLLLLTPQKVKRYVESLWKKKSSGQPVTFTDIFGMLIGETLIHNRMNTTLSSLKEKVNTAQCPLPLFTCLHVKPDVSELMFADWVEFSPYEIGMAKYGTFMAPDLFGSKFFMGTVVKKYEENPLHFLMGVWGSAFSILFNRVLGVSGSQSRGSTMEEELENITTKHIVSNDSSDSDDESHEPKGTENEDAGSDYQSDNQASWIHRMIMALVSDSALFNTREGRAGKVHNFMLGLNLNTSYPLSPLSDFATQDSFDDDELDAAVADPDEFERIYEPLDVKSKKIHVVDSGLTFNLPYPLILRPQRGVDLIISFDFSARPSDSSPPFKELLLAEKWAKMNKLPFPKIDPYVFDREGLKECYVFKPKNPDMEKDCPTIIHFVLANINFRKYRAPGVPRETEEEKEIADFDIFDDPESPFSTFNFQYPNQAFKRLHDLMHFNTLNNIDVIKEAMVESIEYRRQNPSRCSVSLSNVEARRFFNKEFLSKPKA

[3] = biological target: T3, Polyunsaturated fatty acid 5-lipoxygenase (Homo sapiens, UniProt P09917); test: Inhibition of 5-lipoxygenase in A23187-stimulated human PMNL assessed as enzyme product formation preincubated 15 mins by RP-HPLC analysis in presence of exogenous arachidonic acid
T3 sequence (P09917 whole entry): T1 sequence (whole entry)
How it was run: (§2)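 Freshly isolated human PMNL (5 × 10⁶/ml PGC buffer: PBS pH 7.4, 1 mg/ml glucose, 1 mM CaCl₂) preincubated with compound 15 min at 37 °C. Stimulated with 2.5 µM A23187 plus exogenous AA for 10 min at 37 °C. Stopped with methanol, PGB₁ added as internal standard, lipoxygenase products analysed by HPLC. Mean of n = 3–5.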

[4] = biological target: T4, Polyunsaturated fatty acid lipoxygenase ALOX12 (Homo sapiens) (UniProt P18054); test: Inhibition of 12-lipoxygenase in A23187-stimulated human PMNL assessed as reduction of 12(S)-H(P)ETE formation up to 10 uM preincubated 15 mins by RP-HPLC analysis in presence of exogenous arachidonic acid; how it was run: as §2
T4 sequence (whole entry): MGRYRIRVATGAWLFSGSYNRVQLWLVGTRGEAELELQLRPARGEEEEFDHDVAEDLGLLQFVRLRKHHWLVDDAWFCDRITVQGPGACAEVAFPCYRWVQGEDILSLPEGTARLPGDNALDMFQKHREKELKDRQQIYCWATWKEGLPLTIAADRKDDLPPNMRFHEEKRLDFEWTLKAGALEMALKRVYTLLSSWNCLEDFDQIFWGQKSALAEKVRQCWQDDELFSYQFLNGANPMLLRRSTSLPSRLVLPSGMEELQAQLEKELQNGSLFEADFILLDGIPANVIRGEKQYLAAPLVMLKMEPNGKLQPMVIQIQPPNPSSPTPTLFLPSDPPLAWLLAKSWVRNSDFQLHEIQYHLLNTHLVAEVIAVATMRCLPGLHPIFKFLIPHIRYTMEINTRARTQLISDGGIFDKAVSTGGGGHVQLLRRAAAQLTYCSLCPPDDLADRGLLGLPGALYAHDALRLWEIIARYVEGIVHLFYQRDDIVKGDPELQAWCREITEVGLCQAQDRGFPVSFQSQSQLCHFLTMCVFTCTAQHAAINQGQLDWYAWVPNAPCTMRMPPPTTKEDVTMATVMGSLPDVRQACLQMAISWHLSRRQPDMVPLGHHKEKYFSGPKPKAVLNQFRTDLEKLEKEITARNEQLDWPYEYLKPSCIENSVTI

[5] = biological target: T3, Polyunsaturated fatty acid 5-lipoxygenase; test: Inhibition of human recombinant 5-lipoxygenase expressed in Escherichia coli BL21 assessed as enzyme product formation using arachidonic acid as substrate after 10 mins by RP-HPLC analysis; how it was run: as §1

inhibition [1]: Active
Activity [2]: 106%
IC50 [3]: 900 nM
inhibition [4]: inactive
IC50 [5]: 3500 nM
Structure (SMILES): CCCCC(Sc1ccc(OCCCOc2ccc(-c3ccccc3)cc2)cc1)C(=O)O (stereo not given)

Source: ChEMBL document CHEMBL1777776, “Identification of 2-mercaptohexanoic acids as dual inhibitors of 5-lipoxygenase and microsomal prostaglandin E₂ synthase-1” (Bioorg Med Chem, 2011)
